Measurements: PubChem BioAssay
Calls of active or inactive are those of the source.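 The calls were made as follows, unless noted: active = visually confirmed hit in the image check and inhibition above 20%; inconclusive = visually confirmed hit but inhibition not above 20%; inactive = no visual hit in the image check.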

Tests used:
[1] = inhibitors of TNFa-induced NFkB p65 translocation, primary screen, imaging, HUVEC, MLSMR starter and 10KST1 sets (AID 438;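 active = inhibition above 20% together with a positive visual image hit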;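 also: compound added about 3h40 before a 20 min TNFalpha stimulation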;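 as to inhibition: signal is the nuclear over cytoplasmic p65 intensity ratio per well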); conditions: HUVEC TNFa-induced p65 nuclear translocation; cell count: measured here: nuclei count (cytotoxicity indicator), at 2.08 µM; inhibition: at 2 µM, stronger effect = higher value, 0% TNFa-plus-vehicle, 100% no-TNFa wells
[2] = reduction of polyQ htt aggregates in cells – imaging, exon1htt(103Q)mCFP cells, high-content imaging, primary screen (AID 483;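 active = visual image review flags a hit and inhibition of aggregation exceeds 20%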;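 also: compound exposure lasted 3 days before fixation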;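 as to nuclei count: percent of the per-plate median nuclei count of sample wells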); conditions: exon1htt(103Q)mCFP cell line, aggregate imaging, at 2 µM; inhibition of aggregation: stronger effect = higher value; nuclei count: measured here: cell count, toxicity
[3] = endothelial E-selectin expression blockers – imaging, HUVEC, immunofluorescence, MLSMR starter and 10KST1 sets, primary screen (AID 487); conditions: HUVEC TNFalpha-induced E-selectin immunofluorescence imaging, at 2 µM; inhibition: stronger effect = higher value; nuclei count: measured here: cell number, toxicity;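 as to inhibition: signal is fraction of cell area covered by stained E-selectin grains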;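 as to nuclei count: 100% = median nuclei count of all wells on the same plate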
[4] = target: Voltage-gated potassium channel subunit beta-2 (Rattus norvegicus) (UniProt P62483); experiment: inhibitors of rat Kvbeta2 reductase activity – biochemical, NADPH fluorescence, primary screen (AID 622;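 active = fluorescence slope higher than the sample average by over 3 SD, cut at about -0.22 in these data, passing the limit was not always enough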;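 also: slope of raw intensity against log time taken from 70 to 1610 s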); conditions: recombinant KvBeta, 4-cyanobenzaldehyde reduction, at 10 µM, stronger effect = higher value
Voltage-gated potassium channel subunit beta-2 (Rattus norvegicus), sequence (P62483 whole entry, looked up): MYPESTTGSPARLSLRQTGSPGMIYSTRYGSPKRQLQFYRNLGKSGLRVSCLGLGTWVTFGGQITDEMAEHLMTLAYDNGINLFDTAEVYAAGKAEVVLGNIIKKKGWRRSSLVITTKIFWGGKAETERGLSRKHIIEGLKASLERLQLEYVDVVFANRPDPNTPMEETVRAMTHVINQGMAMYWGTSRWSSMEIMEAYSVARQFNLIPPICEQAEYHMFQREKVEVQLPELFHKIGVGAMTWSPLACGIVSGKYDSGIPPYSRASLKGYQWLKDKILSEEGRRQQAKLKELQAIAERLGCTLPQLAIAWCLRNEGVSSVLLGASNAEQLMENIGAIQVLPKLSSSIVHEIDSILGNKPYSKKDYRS

[5] = target: Voltage-gated potassium channel subunit beta-2 (Rattus norvegicus) (UniProt P62483); experiment: enhancers of rat Kvbeta2 NADPH turnover – biochemical, NADPH fluorescence, primary screen (AID 623;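 active = NADPH fluorescence slope more negative than the mean of all samples by about 3 SD, 99.7% confidence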;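 also: fluorescence intensity change per second fitted from 20 to 320 s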); conditions: Recombinant KvBeta, NADPH fluorescence decrease slope, 10 min; at 10 µM; stronger effect = lower value
[6] = target: Muscarinic acetylcholine receptor M4 (Homo sapiens) (UniProt P08173); experiment: M4-linked GIRK flux change, two-sided – cell-based, HEK293 M4/GIRK, thallium flux, BTC-AM, M4 allosteric agonist project, primary screen (AID 625;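 active = fluorescence slope after compound addition differing from the mean of all tested samples at 99.7% confidence, mostly higher but some lower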;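 also: thallium influx through GIRK channels coupled to M4 in HEK293 cells with BTC-AM dye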); conditions: at 10 µM, actives lie on both sides
Muscarinic acetylcholine receptor M4 (Homo sapiens), sequence (P08173 whole entry, looked up): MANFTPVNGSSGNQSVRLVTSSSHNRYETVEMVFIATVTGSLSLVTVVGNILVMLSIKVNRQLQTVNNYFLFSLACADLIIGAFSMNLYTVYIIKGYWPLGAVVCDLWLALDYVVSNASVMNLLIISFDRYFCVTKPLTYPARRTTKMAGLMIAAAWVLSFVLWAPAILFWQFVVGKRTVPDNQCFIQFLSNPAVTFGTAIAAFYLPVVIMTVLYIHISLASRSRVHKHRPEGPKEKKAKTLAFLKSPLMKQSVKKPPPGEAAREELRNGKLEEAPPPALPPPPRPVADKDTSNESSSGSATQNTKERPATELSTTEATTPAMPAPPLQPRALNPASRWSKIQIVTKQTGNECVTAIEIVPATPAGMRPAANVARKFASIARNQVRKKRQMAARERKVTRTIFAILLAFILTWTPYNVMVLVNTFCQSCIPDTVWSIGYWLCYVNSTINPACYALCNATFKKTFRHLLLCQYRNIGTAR
In short: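 assay system = HEK293 cells with M4 receptor and GIRK channels | medium = pH 7.3 thallium assay buffer | doses = 10 µM final, single point | timing = cells overnight at 37 °C, BTC-AM loading 1 h, reads 2 min total | signal = BTC-AM fluorescence, 1 Hz kinetic reads | read-out = post-addition slope, 15–24 s, of baseline-normalized fluorescence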

[7] = blockers of RIG-like receptor reporter activation – cell-based, Sendai virus stimulus, luciferase, 10K MLSCN set, TLR/RLR signaling modifier project, primary screen (AID 602276;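 active = inhibition at or above 50% at 10 µM; inactive = inhibition below 50%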;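 also: firefly luciferase from ISG56 promoter only with Renilla not read in this screen; 0% = Sendai virus plus DMSO and 100% = medium plus DMSO without virus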); conditions: HEK293 RL24 IRF3 luciferase reporter, at 10 µM, stronger effect = higher value
[8] = TLR3 IRF3 reporter activation blockers – cell-based, poly I:C stimulus, luciferase, 10K MLSCN set, primary screen (AID 602277;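 active = inhibition of the reporter signal at or above 50%; inactive = inhibition below 50%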); conditions: HEK293-TLR3 RL24 IRF3 luciferase reporter, at 10 µM, stronger effect = higher value
[9] = target: Alpha-2C adrenergic receptor (Homo sapiens) (UniProt P18825); experiment: compounds altering alpha2C-coupled GIRK flux – cell-based, HEK293 alpha2C/GIRK1/2, thallium flux, primary screen (AID 624;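 active = fluorescence slope after compound addition differing from the mean of all screened samples at 99.7% confidence, in either direction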;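 also: slope of fluorescence ratio to pre-addition baseline per second over 15 to 24 s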); conditions: thallium flux BTC fluorescence, at 10 µM, actives lie on both sides
Alpha-2C adrenergic receptor (Homo sapiens), sequence (P18825 whole entry, looked up): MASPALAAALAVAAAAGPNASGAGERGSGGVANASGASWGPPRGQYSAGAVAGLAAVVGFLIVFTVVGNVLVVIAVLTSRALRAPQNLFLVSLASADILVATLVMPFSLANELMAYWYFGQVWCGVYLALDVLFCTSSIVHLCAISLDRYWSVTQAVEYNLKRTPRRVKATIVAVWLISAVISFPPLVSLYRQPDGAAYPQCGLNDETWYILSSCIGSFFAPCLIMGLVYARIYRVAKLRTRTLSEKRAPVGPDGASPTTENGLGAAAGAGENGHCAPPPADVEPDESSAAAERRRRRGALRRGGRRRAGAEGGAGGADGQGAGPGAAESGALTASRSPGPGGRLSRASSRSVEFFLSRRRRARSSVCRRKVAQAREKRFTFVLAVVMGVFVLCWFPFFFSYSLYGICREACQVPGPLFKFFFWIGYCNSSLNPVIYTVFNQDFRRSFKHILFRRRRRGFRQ

[10] = inhibitors of larval lipid processing in zebrafish, primary screen, whole organism, PED6 fluorescence, gall bladder and intestine (AID 686;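 active = a full or partial loss of lipid-probe fluorescence in the fish gall bladder, intestine or both, judged by eye; inactive = no fluorescence loss, or compound toxic to the fish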;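 also: larvae 5 to 7 days old with five fish per well; signal comes from phospholipase A2 cleavage of quenched PED6 carried via bile; overnight exposure to compound and PED6 before scoring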); conditions: Zebrafish larvae PED6 lipid processing, fluorescence scoring; screened at 20 µM (by protocol)
In short: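 Also added: quenched phospholipase substrate PED6, 100 nM final, ingested by larvae; System: zebrafish larvae, 5-7 d; Quantity: 5 larvae per well; Compound: 20 µM single dose; Schedule: overnight compound and PED6 incubation; Read-out: visual per-well fluorescence inhibition score; Measured by: By-eye fluorescence microscopy; Medium: E3.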

SMILES	cell count [1]	inhibition [1]	inhibition of aggregation [2]	nuclei count [2] [%]	inhibition [3]	nuclei count [3] [%]	fluorescence slope [4]	NADPH fluorescence slope [5]	fluorescence slope [6]	inhibition [7]	inhibition [8]	slope [9]	outcome [10]
Cc1cccn2c(=O)c3cc(C#N)c(=NC(=O)c4ccncc4)n(Cc4ccco4)c3nc12	386	-1% (inactive)	5% (inactive)	99.9	-36.9% (inactive)	114	-0.535 (inactive)	-1.2e-05 (inactive)	0.00818 (inactive)	10.3% (inactive)	19.4% (inactive)		
CCCc1cc(=O)n2[nH]c(-c3ccc(Br)cc3)cc2n1	320	1.7% (inactive)	-4.6% (inactive)	98.8	-27.5% (inactive)	119	-0.473 (inactive)	-2.2e-05 (inactive)	0.00575 (inactive)	-22.4% (inactive)	-15.4% (inactive)		
COc1ccccc1C(=O)N1CCNC(=O)C1CC(=O)Nc1ccc(Cl)cc1 (stereo not given)	469	1.3% (inactive)	9.7% (inactive)	105	-302% (inactive)	123	-0.565 (inactive)	-2.7e-05 (inactive)	0.00504 (inactive)	18.2% (inactive)	28.3% (inactive)		
CCCCOc1cccc(NC(=O)CSc2nccn2C)c1	397	2.5% (inactive)	0.8% (inactive)	96.8	6.2% (inactive)	108	-0.318 (inactive)	-3.3e-05 (inactive)	0.00562 (inactive)	-4.33% (inactive)	-42.2% (inactive)		
COC(=O)c1ccc(CSc2nnnn2Cc2ccccc2)cc1	341	3% (inactive)	-32.1% (inactive)	108	-32.4% (inactive)	104	-0.322 (inactive)	3.4e-06 (inactive)		9.31% (inactive)	37.9% (inactive)	0.00496 (inactive)	inactive
COc1cccc(OCC(O)CN2CCN(CCO)CC2)c1 (stereo not given)	383	-1% (inactive)	-24.6% (inactive)	105	-46.4% (inactive)	102	-0.475 (inactive)	-0.000292 (inactive)	0.00352 (inactive)	8.25% (inactive)	13.5% (inactive)		
Cc1ccc(C)c(-n2nnnc2SCC(=O)NCCC2=CCCCC2)c1	409	-6.6% (inactive)	28.8% (inactive)	99.5	-16.3% (inactive)	106	-0.468 (inactive)	-5.4e-05 (inactive)		17.6% (inactive)	14.8% (inactive)	0.00361 (inactive)	inactive
Cc1onc(-c2ccccc2Cl)c1C(=O)Nc1cccc(-c2cn3cccnc3n2)c1	369	-10.3% (inactive)	7.8% (inactive)	100	-4% (inactive)	109	-0.0447 (inactive)	-9.5e-06 (inactive)	0.00573 (inactive)	7.13% (inactive)	1.48% (inactive)		
COc1cccc(OC)c1C(=O)Nc1ccc(CN2CCCCC2)cc1	640	-2.4% (inactive)	-16.7% (inactive)	71.4	-32.5% (inactive)	98.8	-0.425 (inactive)	-3.1e-06 (inactive)	0.00659 (inactive)	13.4% (inactive)	23.2% (inactive)		
COCCCNC(=O)C1CCCN(C(=O)Nc2ccc(OC)cc2)C1 (stereo not given)	675	-14.8% (inactive)	-11.8% (inactive)	107	52.7% (inactive)	49.2	-0.315 (inactive)	-5.2e-05 (inactive)	0.007 (inactive)	16.2% (inactive)	4.9% (inactive)		
CCCC1C(C#N)=C(N)Oc2n[nH]c(C(C)(C)C)c21 (stereo not given)	330	-6.9% (inactive)	-30.2% (inactive)	102	26.6% (inactive)	115	-0.571 (inactive)	-3.1e-05 (inactive)	0.00609 (inactive)	13.9% (inactive)	21.8% (inactive)		
CCOC(=O)N1CCN(C(=O)c2ccc3nc4cc(Cl)ccc4c(=O)n3c2)CC1	726	-8.8% (inactive)	-19.4% (inactive)	118	17.6% (inactive)	118	-0.0121 (inactive)	2.7e-06 (inactive)	0.00404 (inactive)	6.58% (inactive)	6.7% (inactive)		
COc1ccccc1OCc1ccc(C(=O)NC(C)(C)C)o1	735	-5.5% (inactive)	0.6% (inactive)	62.4	-20.5% (inactive)	112	-0.601 (inactive)	5.2e-05 (inactive)	0.00541 (inactive)	-16.1% (inactive)	-22.5% (inactive)		
c1cncc(-c2nnc(SCCSc3nnc(-c4cccnc4)o3)o2)c1	301	-10% (inactive)	20.4% (inactive)	75.6	11.1% (inactive)	122	-0.345 (inactive)	-7.7e-06 (inactive)	0.00585 (inactive)	14.3% (inactive)	20.3% (inactive)		
CCN(CCO)C1CC(=O)N(c2ccccc2C)C1=O (stereo not given)	486	7.7% (inactive)	12.4% (inactive)	104	-126% (inactive)	145	-0.321 (inactive)	-3.6e-05 (inactive)	0.00663 (inactive)	4.48% (inactive)	13% (inactive)		
COc1ccc(N2CCN(c3ncnc4c3cnn4-c3ccc(C)cc3C)CC2)cc1	683	-10.9% (inactive)	-20.3% (inactive)	117	-33.1% (inactive)	98	-0.558 (inactive)	-4.3e-05 (inactive)	0.00551 (inactive)	5.2% (inactive)	-20.2% (inactive)		
Cn1cccc1-c1cc(C(=O)O)[nH]n1	825	-8.7% (inactive)	7.8% (inactive)	56.8	-57.9% (inactive)	139	-0.465 (inactive)	-0.000188 (inactive)	0.00382 (inactive)	15.5% (inactive)	15.9% (inactive)		
COCCN1C(=O)c2oc3c(C)cc(C)cc3c(=O)c2C1c1cccc(O)c1 (stereo not given)	561	-25% (inactive)	6.4% (inactive)	95.1	-66% (inactive)	120	-0.545 (inactive)	-5.1e-05 (inactive)	0.00558 (inactive)	8.51% (inactive)	-1.3% (inactive)		
c1ccc(-c2nn3nnnc3c3ccccc23)cc1	194	-3% (inactive)	6.8% (inactive)	91.1	-2.7% (inactive)	85.1	-0.573 (inactive)	-2.5e-05 (inactive)	0.00565 (inactive)	8.1% (inactive)	20.5% (inactive)		
CN(CC(=O)N1CCN(c2ccccn2)CC1)S(=O)(=O)c1ccc2ccccc2c1	395	0.9% (inactive)	1.9% (inactive)	115	-109% (inactive)	119	-0.478 (inactive)	-7e-05 (inactive)	0.00469 (inactive)	4.05% (inactive)	4.08% (inactive)		
O=C(OCC(=O)N1CCCC1)c1cncc(Br)c1	682	16.5% (inactive)	23.5% (inactive)	83	35.3% (inactive)	102	-0.207 (inactive)	-2.4e-05 (inactive)	0.00528 (inactive)	11.4% (inactive)	0.097% (inactive)		
O=C(Nc1nc(-c2ccc(S(=O)(=O)N3CCCCCC3)cc2)cs1)c1cccs1	368	15% (inactive)	-6.4% (inactive)	115	-30.6% (inactive)	122	-0.53 (inactive)	-2.4e-05 (inactive)	0.0134 (active)	10.4% (inactive)	3.6% (inactive)		
Cc1cc(-c2ccccc2)nc2cc(C(=O)NCCCn3ccnc3)nn12	908	6.4% (inactive)	19.7% (inactive)	86.1	-160% (inactive)	112	-0.362 (inactive)	1.5e-05 (inactive)	0.007 (inactive)	16.4% (inactive)	25.4% (inactive)		
CCOC(=O)CNc1ccc2c(c1)OCO2	368	-7.7% (inactive)	8.3% (inactive)	99.8	-105% (inactive)	118	-0.488 (inactive)	-0.000182 (inactive)	0.00399 (inactive)	8.79% (inactive)	12.5% (inactive)		
CC1(C)NC(=O)N(CNc2cc(Cl)ccc2Cl)C1=O	649	-17.4% (inactive)	-1.9% (inactive)	105	0.8% (inactive)	96.7	-0.435 (inactive)	-0.000384 (inactive)	0.00524 (inactive)	10.6% (inactive)	21.9% (inactive)		
O=C(NCCC1=CCCCC1)C1CCN(S(=O)(=O)c2cccc3nsnc23)CC1	609	7.7% (inactive)	4.8% (inactive)	94.6	-41.8% (inactive)	126	-0.443 (inactive)	-6e-05 (inactive)	0.0046 (inactive)	13.1% (inactive)	26.5% (inactive)		
CCC(=O)N1CCc2cc(S(=O)(=O)CCC(=O)Nc3ccc(C)c(F)c3)ccc21	565	2.7% (inactive)	-3% (inactive)	111	-119% (inactive)	136	-0.504 (inactive)	0.000146 (inactive)	0.00659 (inactive)	8.99% (inactive)	14.5% (inactive)		
CCN(CC)c1ccc(NC(=O)c2cncc(Br)c2)cc1	218	0.6% (inactive)	28% (inactive)	86.8	-31.6% (inactive)	104	-0.59 (inactive)	-6e-05 (inactive)	0.00416 (inactive)	-32.8% (inactive)	-129% (inactive)		
